Measured values as given in ChEMBL document CHEMBL1142726, “In search of a novel anti-HIV drug: multidisciplinary coordination in the discovery of 4-[[4-[[4-[(1E)-2-cyanoethenyl]-2,6-dimethylphenyl]amino]-2- pyrimidinyl]amino]benzonitrile (R278474, rilpivirine)” (J Med Chem, 2005).

What was measured:
[1] = system: Human immunodeficiency virus 1; assay: Effective concentration against human immunodeficiency virus type 1 G190S mutant strain; format: functional, organism-based
Summary of the method: (§1)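 MT-4 human T cells infected with wild-type or mutant HIV-1, exposed to a range of compound concentrations in medium with 10% fetal calf serum. After 5 days at 37 °C, viability of infected and mock-infected cells was read by automated MTT colorimetric assay. […] 95% confidence limits are approximately EC50/4 to EC50×4.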

[2] = system: Human immunodeficiency virus 1; assay: Effective concentration against human immunodeficiency virus type 1 in K103N mutant strain; format: functional, organism-based; summary of the method: as §1
[3] = system: Human immunodeficiency virus 1; assay: Effective concentration against human immunodeficiency virus type 1 wild type strain; format: functional, organism-based
[4] = system: Human immunodeficiency virus 1; assay: Effective concentration against human immunodeficiency virus type 1 Y188L mutant strain; format: functional, organism-based; summary of the method: as §1
[5] = system: Human immunodeficiency virus 1; assay: Effective concentration against human immunodeficiency virus type 1 L100I mutant strain; format: functional, organism-based; summary of the method: as §1
[6] = system: Human immunodeficiency virus 1; assay: Effective concentration against human immunodeficiency virus type 1Y181C mutant strain; format: functional, organism-based; summary of the method: as §1
[7] = system: Human immunodeficiency virus 1; assay: Effective concentration against human immunodeficiency virus type 1 wild type srtain; format: functional, organism-based
Summary of the method: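 MT-4 human T-cells infected with wild-type HIV-1 and exposed to a range of compound concentrations in medium with 10% fetal calf serum. After 5 days at 37 °C, viability was read by automated MTT colorimetric assay, with mock-infected cells run in parallel.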

[8] = system: Human immunodeficiency virus 1; assay: Effective concentration against human immunodeficiency virus type 1 K103N mutant strain; format: functional, organism-based; summary of the method: as §1
[9] = system: Human immunodeficiency virus 1; assay: Effective concentration against human immunodeficiency virus type 1 K103N and Y181C mutant strain; format: functional, organism-based; summary of the method: as §1
[10] = system: Human immunodeficiency virus 1; assay: Effective concentration against human immunodeficiency virus type 1 Y181C mutant was determined; format: functional, organism-based; summary of the method: as §1
[11] = system: Human immunodeficiency virus 1; assay: Effective concentration against rhuman immunodeficiency virus type 1 Y181C mutant strain; format: functional, organism-based; summary of the method: as §1
[12] = system: Human immunodeficiency virus 1; assay: Effective concentration against rhuman immunodeficiency virus type 1 K103N and Y181C mutant strains; format: functional, organism-based
[13] = system: Human immunodeficiency virus 1; assay: Effective concentration against rhuman immunodeficiency virus type 1 L100I mutant strain; format: functional, organism-based; summary of the method: as §1
[14] = system: Human immunodeficiency virus 1; assay: Effective concentration against human immunodeficiency virus type 1 wild type; format: functional, organism-based; summary of the method: as §1
[15] = Half life in dog was determined by intravenous administration; format: ADME, organism-based, Canis lupus familiaris; settings: in vivo
Summary of the method: (§2)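 Pharmacokinetics after single iv dosing of drug formulated in PEG 400. Species: Sprague-Dawley rat (4 mg/kg), beagle dog, cynomolgus monkey and white New Zealand rabbit (1.25 mg/kg each). Elimination half-life (t1/2) and exposure (AUCinf) calculated from plasma concentration–time data.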

[16] = system: Human immunodeficiency virus 1; assay: Effective concentration against human immunodeficiency virus type 1 Y181C mutant strain; format: functional, organism-based; summary of the method: as §1
[17] = Area under the concentration time curve in monkey (intravenous dosage of 1.25 mg/ kg) was determined; format: ADME; settings: cercopithecidae, in vivo; summary of the method: as §2
[18] = Area under the concentration time curve value in rat (intravenous dosage of 4 mg/kg) was determined; format: ADME, organism-based; parameters: dose 4 mg/kg, route intravenous; settings: in vivo; summary of the method: as §2
[19] = system: Human immunodeficiency virus 1; assay: Effective concentration against human immunodeficiency virus type 1 K103N and Y181C mutant strains; format: functional, organism-based; summary of the method: as §1
[20] = In vivo half life in dog was determined after oral administration; format: ADME, organism-based, Canis lupus familiaris
Summary of the method: (§3)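 Oral administration of drug formulated in PEG 400 to Sprague-Dawley rat and beagle dog. Elimination half-life calculated from plasma concentration–time data.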

[21] = Area under the concentration time curve in rabbit (intravenous dosage of 1.25 mg/kg) was determined; format: ADME, organism-based, Oryctolagus cuniculus; parameters: dose 1.25 mg/kg, route intravenous; settings: in vivo; summary of the method: as §2
[22] = Half life in rat was determined after intravenous administration; format: ADME, organism-based; settings: in vivo; summary of the method: as §2
[23] = Half life in rat was determined after oral administration; format: ADME, organism-based; settings: in vivo; summary of the method: as §3
[24] = Area under the concentration time curve in dog (intravenous dosage of 1.25 mg/kg) was determined; format: ADME, organism-based, Canis lupus familiaris; parameters: dose 1.25 mg/kg, route intravenous; settings: in vivo; summary of the method: as §2
[25] = system: Human immunodeficiency virus 1; assay: Effective concentration against rhuman immunodeficiency virus type 1 wild type mutant strain; format: functional, organism-based; summary of the method: as §1

Cc1cc(C)c(Nc2ccnc(Nc3ccc(C#N)cc3)n2)c(C)c1 [DAPIVIRINE]
EC50 [1]: 2 nM | EC50 [2]: 2 nM | EC50 [3]: 1.2 nM | EC50 [4]: 37 nM | EC50 [5]: 11 nM | EC50 [6]: 7 nM

O=C1Nc2ccc(Cl)cc2[C@@](C#CC2CC2)(C(F)(F)F)O1 [EFAVIRENZ]
EC50 [7]: 1.4 nM | EC50 [1]: 275 nM | EC50 [8]: 28 nM | EC50 [4]: 78 nM | EC50 [5]: 35 nM | EC50 [9]: 37 nM | EC50 [10]: 2 nM

Cc1ccnc2c1NC(=O)c1cccnc1N2C1CC1 [NEVIRAPINE]
EC50 [11]: 10000 nM | EC50 [1]: 1000 nM | EC50 [12]: 10000 nM | EC50 [8]: 2880 nM | EC50 [4]: 10000 nM | EC50 [13]: 597 nM | EC50 [14]: 81 nM

Cc1cc(/C=C/C#N)cc(C)c1Nc1ccnc(Nc2ccc(C#N)cc2)n1 [RILPIVIRINE]
EC50 [1]: 0.1 nM | half-life [15]: 31 h | EC50 [16]: 1.3 nM | AUC [17]: 1400 ng·h/mL | AUC [18]: 3100 ng·h/mL | EC50 [8]: 0.3 nM | EC50 [19]: 1 nM | half-life [20]: 39 h | EC50 [4]: 2 nM | EC50 [5]: 0.4 nM | AUC [21]: 44000 ng·h/mL | half-life [22]: 4.4 h | half-life [23]: 2.8 h | AUC [24]: 8700 ng·h/mL | EC50 [25]: 0.4 nM
